Data published in ChEMBL document CHEMBL5058577, “EUbOPEN Chemogenomics Library 2 (Multiplex)” (2022).

Tested on: U2OS
Experiment: Multiplex assay against U2OS
Type: toxicity, cell-based
Settings: human
Summary of the method: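 Hoechst33342, BioTracker Green Microtubule Cytoskeleton Dye, MitoTracker Red and Annexin V Alexa Fluor 680 were added to live cells at seeding, and imaging on a CQ1 microscope at 37°C and 5% CO2 followed compound addition. Gating by CellPathfinder machine learning separated cells into Hoechst high-intensity objects or normal cells, then normal cells into healthy, pyknosed or fragmented nuclei, then pyknosed cells into mitotic or apoptotic. Per cents of healthy-nucleus cells are reported for the tubulin, mitochondrial-mass and membrane-permeability phenotypes.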

[1] = 12 h, 1 µM, compound concentration 1 uM, replicate 1
[2] = 12 h, 1 µM, compound concentration 1 uM, replicate 2
[3] = 12 h, 10 µM, compound concentration 10 uM, replicate 1
[4] = 12 h, 10 µM, compound concentration 10 uM, replicate 2
[5] = 24 h, 1 µM, compound concentration 1 uM, replicate 1
[6] = 24 h, 1 µM, compound concentration 1 uM, replicate 2
[7] = 24 h, 10 µM, compound concentration 10 uM, replicate 1
[8] = 24 h, 10 µM, compound concentration 10 uM, replicate 2
[9] = 48 h, 1 µM, compound concentration 1 uM, replicate 1
[10] = 48 h, 1 µM, compound concentration 1 uM, replicate 2
[11] = 48 h, 10 µM, compound concentration 10 uM, replicate 1
[12] = 48 h, 10 µM, compound concentration 10 uM, replicate 2

SMILES: COc1cc2nc(N3CCN(C(=O)COc4c(OC)cccc4C(C)C)CC3)nc(N)c2cc1OC.Cl.Cl
- Population Apoptotic (%) [1]: 67%
- Population Fragmented Nuclei (%) [1]: 21%
- Population Healthy Nuclei (%) [1]: 66%
- Population Hoechst High Intensity Objects (%) [1]: 3%
- Population Membrane Permeable-Phenotype (%) [1]: 10%
- Population Mitochondria Different-Phenotype (%) [1]: 5%
- Population Mitotic Cells (%) [1]: 32%
- Population Normal (%) [1]: 96%
- Population Pyknosed Nuclei (%) [1]: 11%
- Population Tubulin-Different-Phenotype (%) [1]: 6%
- Total Cell Count [1]: 256
- Population Apoptotic (%) [2]: 33%
- Population Fragmented Nuclei (%) [2]: 10%
- Population Healthy Nuclei (%) [2]: 84%
- Population Hoechst High Intensity Objects (%) [2]: 2%
- Population Mitochondria Different-Phenotype (%) [2]: 6%
- Population Mitotic Cells (%) [2]: 66%
- Population Normal (%) [2]: 97%
- Population Pyknosed Nuclei (%) [2]: 4%
- Total Cell Count [2]: 136
- Population Apoptotic (%) [3]: 55%
- Population Fragmented Nuclei (%) [3]: 30%
- Population Healthy Nuclei (%) [3]: 43%
- Population Hoechst High Intensity Objects (%) [3]: 3%
- Population Membrane Permeable-Phenotype (%) [3]: 60%
- Population Mitochondria Different-Phenotype (%) [3]: 55%
- Population Mitotic Cells (%) [3]: 44%
- Population Normal (%) [3]: 96%
- Population Pyknosed Nuclei (%) [3]: 25%
- Population Tubulin-Different-Phenotype (%) [3]: 75%
- Total Cell Count [3]: 233
- Population Apoptotic (%) [4]: 66%
- Population Fragmented Nuclei (%) [4]: 19%
- Population Healthy Nuclei (%) [4]: 48%
- Population Hoechst High Intensity Objects (%) [4]: 0%
- Population Membrane Permeable-Phenotype (%) [4]: 54%
- Population Mitochondria Different-Phenotype (%) [4]: 65%
- Population Mitotic Cells (%) [4]: 33%
- Population Normal (%) [4]: 99%
- Population Pyknosed Nuclei (%) [4]: 32%
- Population Tubulin-Different-Phenotype (%) [4]: 68%
- Total Cell Count [4]: 151
- Population Apoptotic (%) [5]: 84%
- Population Fragmented Nuclei (%) [5]: 21%
- Population Healthy Nuclei (%) [5]: 67%
- Population Hoechst High Intensity Objects (%) [5]: 3%
- Population Membrane Permeable-Phenotype (%) [5]: 6%
- Population Mitochondria Different-Phenotype (%) [5]: 8%
- Population Mitotic Cells (%) [5]: 15%
- Population Normal (%) [5]: 96%
- Population Pyknosed Nuclei (%) [5]: 11%
- Population Tubulin-Different-Phenotype (%) [5]: 4%
- Total Cell Count [5]: 297
- Population Apoptotic (%) [6]: 80%
- Population Fragmented Nuclei (%) [6]: 15%
- Population Healthy Nuclei (%) [6]: 77%
- Population Hoechst High Intensity Objects (%) [6]: 0%
- Population Membrane Permeable-Phenotype (%) [6]: 10%
- Population Mitochondria Different-Phenotype (%) [6]: 7%
- Population Mitotic Cells (%) [6]: 20%
- Population Normal (%) [6]: 99%
- Population Pyknosed Nuclei (%) [6]: 6%
- Population Tubulin-Different-Phenotype (%) [6]: 5%
- Total Cell Count [6]: 154
- Population Apoptotic (%) [7]: 76%
- Population Fragmented Nuclei (%) [7]: 30%
- Population Healthy Nuclei (%) [7]: 36%
- Population Hoechst High Intensity Objects (%) [7]: 9%
- Population Membrane Permeable-Phenotype (%) [7]: 40%
- Population Mitochondria Different-Phenotype (%) [7]: 49%
- Population Mitotic Cells (%) [7]: 24%
- Population Normal (%) [7]: 90%
- Population Pyknosed Nuclei (%) [7]: 33%
- Population Tubulin-Different-Phenotype (%) [7]: 50%
- Total Cell Count [7]: 246
- Population Apoptotic (%) [8]: 87%
- Population Fragmented Nuclei (%) [8]: 20%
- Population Healthy Nuclei (%) [8]: 40%
- Population Hoechst High Intensity Objects (%) [8]: 12%
- Population Membrane Permeable-Phenotype (%) [8]: 49%
- Population Mitochondria Different-Phenotype (%) [8]: 50%
- Population Mitotic Cells (%) [8]: 12%
- Population Normal (%) [8]: 87%
- Population Pyknosed Nuclei (%) [8]: 39%
- Population Tubulin-Different-Phenotype (%) [8]: 60%
- Total Cell Count [8]: 185
- Population Apoptotic (%) [9]: 83%
- Population Fragmented Nuclei (%) [9]: 20%
- Population Healthy Nuclei (%) [9]: 70%
- Population Hoechst High Intensity Objects (%) [9]: 2%
- Population Membrane Permeable-Phenotype (%) [9]: 6%
- Population Mitochondria Different-Phenotype (%) [9]: 6%
- Population Mitotic Cells (%) [9]: 16%
- Population Normal (%) [9]: 97%
- Population Pyknosed Nuclei (%) [9]: 8%
- Population Tubulin-Different-Phenotype (%) [9]: 4%
- Total Cell Count [9]: 441
- Population Apoptotic (%) [10]: 75%
- Population Fragmented Nuclei (%) [10]: 16%
- Population Healthy Nuclei (%) [10]: 72%
- Population Hoechst High Intensity Objects (%) [10]: 3%
- Population Membrane Permeable-Phenotype (%) [10]: 7%
- Population Mitotic Cells (%) [10]: 25%
- Population Normal (%) [10]: 96%
- Population Pyknosed Nuclei (%) [10]: 11%
- Population Tubulin-Different-Phenotype (%) [10]: 6%
- Total Cell Count [10]: 225
- Population Apoptotic (%) [11]: 88%
- Population Fragmented Nuclei (%) [11]: 40%
- Population Healthy Nuclei (%) [11]: 21%
- Population Hoechst High Intensity Objects (%) [11]: 31%
- Population Membrane Permeable-Phenotype (%) [11]: 13%
- Population Mitochondria Different-Phenotype (%) [11]: 30%
- Population Mitotic Cells (%) [11]: 11%
- Population Normal (%) [11]: 68%
- Population Pyknosed Nuclei (%) [11]: 38%
- Population Tubulin-Different-Phenotype (%) [11]: 13%
- Total Cell Count [11]: 296
- Population Apoptotic (%) [12]: 93%
- Population Fragmented Nuclei (%) [12]: 24%
- Population Healthy Nuclei (%) [12]: 23%
- Population Hoechst High Intensity Objects (%) [12]: 32%
- Population Membrane Permeable-Phenotype (%) [12]: 27%
- Population Mitochondria Different-Phenotype (%) [12]: 10%
- Population Mitotic Cells (%) [12]: 6%
- Population Normal (%) [12]: 67%
- Population Pyknosed Nuclei (%) [12]: 51%
- Population Tubulin-Different-Phenotype (%) [12]: 24%
- Total Cell Count [12]: 180

SMILES: CN1C[C@H](C(=O)N[C@]2(C)O[C@@]3(O)[C@@H]4CCCN4C(=O)[C@H](Cc4ccccc4)N3C2=O)C[C@@H]2c3cccc4[nH]cc(c34)C[C@H]21.CS(=O)(=O)O [DIHYDROERGOTAMINE MESYLATE]
- Population Apoptotic (%) [1]: 82%
- Population Fragmented Nuclei (%) [1]: 24%
- Population Healthy Nuclei (%) [1]: 65%
- Population Hoechst High Intensity Objects (%) [1]: 1%
- Population Membrane Permeable-Phenotype (%) [1]: 6%
- Population Mitochondria Different-Phenotype (%) [1]: 2%
- Population Mitotic Cells (%) [1]: 17%
- Population Normal (%) [1]: 98%
- Population Pyknosed Nuclei (%) [1]: 10%
- Population Tubulin-Different-Phenotype (%) [1]: 2%
- Total Cell Count [1]: 233
- Population Apoptotic (%) [2]: 84%
- Population Fragmented Nuclei (%) [2]: 23%
- Population Healthy Nuclei (%) [2]: 63%
- Population Membrane Permeable-Phenotype (%) [2]: 14%
- Population Mitochondria Different-Phenotype (%) [2]: 1%
- Population Mitotic Cells (%) [2]: 15%
- Population Pyknosed Nuclei (%) [2]: 13%
- Population Tubulin-Different-Phenotype (%) [2]: 7%
- Total Cell Count [2]: 101
- Population Apoptotic (%) [3]: 71%
- Population Fragmented Nuclei (%) [3]: 19%
- Population Healthy Nuclei (%) [3]: 73%
- Population Hoechst High Intensity Objects (%) [3]: 2%
- Population Membrane Permeable-Phenotype (%) [3]: 5%
- Population Mitochondria Different-Phenotype (%) [3]: 1%
- Population Mitotic Cells (%) [3]: 28%
- Population Normal (%) [3]: 97%
- Population Pyknosed Nuclei (%) [3]: 7%
- Population Tubulin-Different-Phenotype (%) [3]: 3%
- Total Cell Count [3]: 298
- Population Apoptotic (%) [4]: 100%
- Population Healthy Nuclei (%) [4]: 77%
- Population Hoechst High Intensity Objects (%) [4]: 1%
- Population Mitochondria Different-Phenotype (%) [4]: 0%
- Population Mitotic Cells (%) [4]: 0%
- Population Normal (%) [4]: 98%
- Population Pyknosed Nuclei (%) [4]: 2%
- Population Tubulin-Different-Phenotype (%) [4]: 0%
- Total Cell Count [4]: 144
- Population Apoptotic (%) [5]: 89%
- Population Fragmented Nuclei (%) [5]: 23%
- Population Healthy Nuclei (%) [5]: 67%
- Population Hoechst High Intensity Objects (%) [5]: 0%
- Population Membrane Permeable-Phenotype (%) [5]: 2%
- Population Mitochondria Different-Phenotype (%) [5]: 0%
- Population Mitotic Cells (%) [5]: 10%
- Population Normal (%) [5]: 99%
- Population Pyknosed Nuclei (%) [5]: 9%
- Population Tubulin-Different-Phenotype (%) [5]: 2%
- Total Cell Count [5]: 307
- Population Apoptotic (%) [6]: 100%
- Population Fragmented Nuclei (%) [6]: 21%
- Population Healthy Nuclei (%) [6]: 65%
- Population Hoechst High Intensity Objects (%) [6]: 1%
- Population Membrane Permeable-Phenotype (%) [6]: 8%
- Population Mitochondria Different-Phenotype (%) [6]: 2%
- Population Mitotic Cells (%) [6]: 0%
- Population Normal (%) [6]: 98%
- Population Pyknosed Nuclei (%) [6]: 13%
- Population Tubulin-Different-Phenotype (%) [6]: 4%
- Total Cell Count [6]: 132
- Population Apoptotic (%) [7]: 88%
- Population Fragmented Nuclei (%) [7]: 18%
- Population Healthy Nuclei (%) [7]: 73%
- Population Hoechst High Intensity Objects (%) [7]: 1%
- Population Membrane Permeable-Phenotype (%) [7]: 4%
- Population Mitochondria Different-Phenotype (%) [7]: 2%
- Population Mitotic Cells (%) [7]: 11%
- Population Normal (%) [7]: 98%
- Population Pyknosed Nuclei (%) [7]: 8%
- Population Tubulin-Different-Phenotype (%) [7]: 2%
- Total Cell Count [7]: 337
- Population Apoptotic (%) [8]: 92%
- Population Fragmented Nuclei (%) [8]: 16%
- Population Healthy Nuclei (%) [8]: 75%
- Population Mitotic Cells (%) [8]: 7%
- Population Tubulin-Different-Phenotype (%) [8]: 1%
- Total Cell Count [8]: 163
- Population Apoptotic (%) [9]: 80%
- Population Fragmented Nuclei (%) [9]: 14%
- Population Healthy Nuclei (%) [9]: 78%
- Population Hoechst High Intensity Objects (%) [9]: 2%
- Population Membrane Permeable-Phenotype (%) [9]: 2%
- Population Mitochondria Different-Phenotype (%) [9]: 2%
- Population Mitotic Cells (%) [9]: 19%
- Population Normal (%) [9]: 97%
- Population Pyknosed Nuclei (%) [9]: 7%
- Population Tubulin-Different-Phenotype (%) [9]: 1%
- Total Cell Count [9]: 427
- Population Apoptotic (%) [10]: 90%
- Population Fragmented Nuclei (%) [10]: 11%
- Population Healthy Nuclei (%) [10]: 76%
- Population Hoechst High Intensity Objects (%) [10]: 1%
- Population Membrane Permeable-Phenotype (%) [10]: 6%
- Population Mitotic Cells (%) [10]: 10%
- Population Normal (%) [10]: 98%
- Population Pyknosed Nuclei (%) [10]: 11%
- Population Tubulin-Different-Phenotype (%) [10]: 4%
- Total Cell Count [10]: 173
- Population Apoptotic (%) [11]: 95%
- Population Fragmented Nuclei (%) [11]: 14%
- Population Healthy Nuclei (%) [11]: 75%
- Population Hoechst High Intensity Objects (%) [11]: 3%
- Population Membrane Permeable-Phenotype (%) [11]: 7%
- Population Mitochondria Different-Phenotype (%) [11]: 3%
- Population Mitotic Cells (%) [11]: 4%
- Population Normal (%) [11]: 96%
- Population Pyknosed Nuclei (%) [11]: 9%
- Population Tubulin-Different-Phenotype (%) [11]: 3%
- Total Cell Count [11]: 452
- Population Apoptotic (%) [12]: 100%
- Population Fragmented Nuclei (%) [12]: 19%
- Population Healthy Nuclei (%) [12]: 72%
- Population Membrane Permeable-Phenotype (%) [12]: 3%
- Population Mitochondria Different-Phenotype (%) [12]: 1%
- Population Mitotic Cells (%) [12]: 0%
- Population Pyknosed Nuclei (%) [12]: 8%
- Population Tubulin-Different-Phenotype (%) [12]: 2%
- Total Cell Count [12]: 217
